p97 ATPase inh: inhibitors of human p97 ATPase, primary screen, biochemical; Transitional endoplasmic reticulum ATPase (Homo sapiens), P55072; recombinant p97 ATPase, Kinase-Glo ATP luminescence, 3 h; inhibition, % at 8 µM; 220,000 tested, 0.42% active; in the data active = inhibition above about 15%;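 also: 0% = DMSO vehicle and 100% = wells lacking enzyme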
L929 necroptosis: inhibitors of zVAD-triggered necroptosis, primary screen, L929 cells; 220,000 tested, 0.38% active; viability rescue, % at 10 µM; L929 zVAD necroptosis rescue, ATP luminescence, 24 h; with zVAD 60 µM;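 active = activation, scaled between plate controls, above about 75%, limit read from the data; inactive = activation under that limit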;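 also: 0% = zVAD with DMSO and 100% = DMSO alone without zVAD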
TNF necrop inh: inhibitors of TNF-alpha triggered necroptosis, primary screen, cell-based, Jurkat FADD-/-, single concentration; Jurkat FADD-/- TNF necroptosis rescue, ATP luminescence, 24 h; 0 = TNF only, 100 = no-TNF cells; activation (protection from cell death), % at 10 µM; 220,000 tested, 0.068% active;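 active = activation, meaning protection from cell death, of at least 50% relative to plate controls; inactive = activation below 50%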;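 also: necroptosis triggered by 40 ng/mL TNF-alpha added together with compound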
PfM18AAP inh: PfM18AAP inhibitors, malaria aminopeptidase, primary screen, biochemical, QFRET, recombinant enzyme; inhibition, % at 7.35 µM; M18 aspartyl aminopeptidase (Plasmodium falciparum 3D7); H-Glu-NHMec fluorogenic cleavage; 290,000 tested, 1.2% active;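 active = inhibition above the campaign mean inhibition over all tested compounds plus 3 SD, cut at about 28% in these data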;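 also: 0% = plate median of test compound wells and 100% = 2 mM ZnCl2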
RBBP9 inhibitor: human RBBP9 inhibitors, primary screen, biochemical, fluorescence polarization, FP-Rh probe, HTS; inhibition, % at 7.94 µM; 220,000 tested, 0.2% active; Serine hydrolase RBBP9 (Homo sapiens), O75884; recombinant RBBP9; AID 1515, 2009;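 active = inhibition above the campaign mean of all tested compounds plus 3 SD, cut at about 14% in these data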;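 also: plate controls were DMSO wells with RBBP9 for no effect and wells lacking RBBP9 protein for full effect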
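Test system: recombinant human RBBP9. Quantity: 2.5 µM RBBP9 dispensing solution, before mixing. Detection: FP readout at 525/598 nm. Reagent: Serine-hydrolase probe FP-Rh, 375 nM pre-mixing. Measure: % inhibition. Control set: DMSO-treated enzyme wells and wells lacking RBBP9. Buffer or medium: Tris-NaCl-Pluronic buffer, pH 8.0. Times: preincubation 30 min plus labeling 45 min at 25 °C.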
Wee1 degr inh: Wee1 degradation inhibitors, primary screen, cell-based, HeLa, Wee1K328M-luciferase, luminescence; reporter increase, % at 5 µM; 220,000 tested, 1.2% active; Wee1-like protein kinase (Homo sapiens), P30291; HeLa Luc-Wee1K328M stability; 100% = proteasome inhibitor MG132 effect;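 active = activation above the mean of all tested compounds plus 3 SD, set per screening run, cut at about 8.8% in these data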;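 also: cells exposed to compound for 20 h before luminescence read; 0% = DMSO alone and 100% = MG132 at 30 µM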
Target sequence (P30291 whole entry K328M): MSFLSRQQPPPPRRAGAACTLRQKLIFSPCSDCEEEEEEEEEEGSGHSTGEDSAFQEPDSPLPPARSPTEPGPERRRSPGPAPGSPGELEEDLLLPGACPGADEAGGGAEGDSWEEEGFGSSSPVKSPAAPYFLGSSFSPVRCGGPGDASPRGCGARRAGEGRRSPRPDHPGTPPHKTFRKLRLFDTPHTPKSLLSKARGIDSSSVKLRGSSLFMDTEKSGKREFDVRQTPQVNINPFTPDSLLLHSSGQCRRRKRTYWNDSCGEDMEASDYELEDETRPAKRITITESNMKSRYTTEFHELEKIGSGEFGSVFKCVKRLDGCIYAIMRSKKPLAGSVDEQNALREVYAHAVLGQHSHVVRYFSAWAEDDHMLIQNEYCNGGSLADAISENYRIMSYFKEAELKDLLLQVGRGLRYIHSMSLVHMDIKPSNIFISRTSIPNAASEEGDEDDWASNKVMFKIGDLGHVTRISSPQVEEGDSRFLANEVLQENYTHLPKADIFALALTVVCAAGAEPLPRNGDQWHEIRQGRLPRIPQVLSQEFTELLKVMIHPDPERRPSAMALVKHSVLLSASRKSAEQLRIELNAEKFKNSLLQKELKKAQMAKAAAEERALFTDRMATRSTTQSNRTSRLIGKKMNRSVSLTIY
* = called active by the depositor; nt = no result shown. Rows were chosen to be rich in hits. Some 2.7% of all compounds tested hit in one or more screens of this group.

SMILES	p97 ATPase inh	L929 necroptosis	TNF necrop inh	PfM18AAP inh	RBBP9 inhibitor	Wee1 degr inh
Cc1[nH][nH]c(=O)c1C(c1c(C)[nH][nH]c1=O)c1cn(Cc2ccc(F)cc2)c2ccccc12	26*	1	-8	12	-4	1
CN1C(=O)C(Cc2cnc[nH]2)NC1=S (centres undefined)	nt	nt	nt	4	nt	nt
Cc1ccc(NC(=S)N(CCC(C)C)C(C)c2ccncc2)c(Cl)c1 (centres undefined)	1	-1	-1	3	4	2
CCc1ccc2oc(-c3cc(N)ccc3Cl)nc2c1	1	11	-1	-2	-7	2
Cc1nc2c(sc3nc4c(cc32)COC(C)(C)C4)c(=O)n1CC(=O)NCc1ccco1	-9	-1	-10	-2	-9	9.3*
COc1ccc(NC(=O)Cc2ccc(Cl)c(Cl)c2)cn1	4	3	5	-1	-4	0
CCC(c1nnnn1Cc1ccc(OC)cc1)N(CCCO)Cc1cc2cc3c(cc2[nH]c1=O)OCO3 (centres undefined)	0	0	-2	1	-5	9.2*
CN(C)c1ccc(/C=N/NC(=O)COc2ccccc2)cc1	3	2	0	5	2	-1
O=C(N/N=C/c1ccccn1)NC12CC3CC(CC(C3)C1)C2	6	0	0	14	11	10.0*
COc1ccc(OCc2csc(N)n2)cc1	-1	0	-2	3	-12	-4
CCCCOC(=O)Nc1ccc(N2CCCCC2)cc1	-4	1	3	1	-9	9.1*
CCOc1ccccc1CNC(=O)c1ccc(NC(=O)C2=CSCCO2)cc1	nt	nt	nt	2	nt	nt
CCN(CC)c1ccc(/C=C2/C(=O)N(c3ccc([N+](=O)[O-])cc3)N=C2N2CCOCC2)cc1	1	0	0	-4	-11	2
CC(=O)N1CCN(c2c(F)c(F)c(C(F)(F)F)c(F)c2F)CC1	-2	1	-2	-10	0	1
CCc1nnc(NS(=O)(=O)c2ccc(NC(=O)c3ccc(C#N)cc3)cc2)s1	nt	nt	nt	-15	nt	nt
CCC(C)NC(=O)C1CCN(C(=O)c2ccccc2)CC1 (centres undefined)	-1	2	0	1	0	1
COc1cc(NC(=S)NCCCN2CCOCC2)cc(OC)c1	1	0	3	-14	4	9.6*
Cc1ccc(NS(=O)(=O)c2ccc(C(=O)NCC3CCCO3)cc2)cc1 (centres undefined)	1	2	1	2	-1	11*
Cc1cc(N)n2ncc(-c3cccc(Br)c3)c2n1	4	13	-4	18	1	5
N#C/C(=C\c1ccc(C#N)cc1)C(=O)c1ccccc1	4	1	1	7	-2	-1
Cc1nnnn1CC(=O)Nc1cccc([N+](=O)[O-])c1	-5	-2	0	-3	-11	1
COc1ccc(N2C(=O)C(Cl)=C(Nc3ccccc3O)C2=O)cc1	3	1	-5	29*	4	-3
Cc1cc(C(=O)CN2C(=O)NC3(CCCCC3)C2=O)c(C)n1Cc1ccc2c(c1)OCO2	3	0	-1	2	-5	9.2*
CSc1nc(O)c(Nc2cccc(Cl)c2)c(=O)[nH]1	4	0	1	31*	-6	1
CCc1ccc2oc(-c3cc(N)ccc3O)nc2c1	-4	1	-13	5	-7	9.5*
SMILES	p97 ATPase inh	L929 necroptosis	TNF necrop inh	PfM18AAP inh	RBBP9 inhibitor	Wee1 degr inh
CC(C)NC(=O)C1CCN(C(=O)c2ccc(-c3ccccc3)cc2)CC1	-8	1	0	-14	-3	11*
Cc1nc2ccc(NC(=O)N3CCOCC3)cc2nc1C	3	1	1	-1	0	2
COc1ccc(/C(C)=N/Nc2nncc3ccccc23)cc1	nt	nt	nt	-1	nt	nt
COC(=O)CSC1=C(C#N)C(c2ccc(C)cc2)C2=C(CCCC2=O)N1 (centres undefined)	6	1	0	30*	5	-2
Cc1cc(C(=O)CN2C(=O)NC3(CCCC3)C2=O)c(C)n1-c1ccc2c(c1)OCO2	3	0	2	11	-4	3
CN(C)c1ccc(/C=C(\C#N)C(=O)c2ccccc2)cc1	-2	0	-12	0	-11	9.3*
CC1CN(C(=O)CCC(=O)N2CCN(c3cccc(C(F)(F)F)c3)CC2)c2ccccc2O1 (centres undefined)	nt	nt	nt	2	nt	nt
Cn1c(=O)[nH]c(=O)c2c1nc(N/N=C/C(Br)=C/c1ccccc1)n2CCO	7	-1	-25	30*	-1	-2
O=C(Cn1nnc(-c2ccccc2Cl)n1)N/N=C/c1ccc2c(c1)OCO2	1	1	-1	-1	1	12*
CCCN1C(=O)/C(=C/c2c(N3CCNC(=O)C3CC(=O)OC)nc3c(C)cccn3c2=O)SC1=S (centres undefined)	15*	1	-14	-1	-8	6
O=C(O)Cc1cn(Cc2ccc(F)cc2)c2ccccc12	4	3	1	2	-3	3
Cc1ccc(S(=O)(=O)N2CCN(C(=O)CC(C)(C)C)CC2)cc1	0	0	1	1	3	9.8*
COc1ccc(NS(=O)(=O)c2ccc(NC(=O)c3ccccc3)cc2)nn1	4	1	1	8	1	11*
O=C(N/N=C/c1ccc(O)cc1)c1cccc(N/N=C/c2ccc(O)cc2)c1	17*	0	-3	21	0	0
Cc1occc1C(=O)N1CCCC(N2CCN(c3ccccc3F)CC2)C1 (centres undefined)	nt	nt	nt	2	nt	nt
Cc1nc2ccc(NC(=O)N3CCOCC3)cc2s1	3	-1	0	-6	2	10*
COc1cc(/C=C2/SC(=S)N(c3c(C)n(C)n(-c4ccccc4)c3=O)C2=O)ccc1O	7	-1	0	33*	-67	2
O=C(Cc1ccc(F)cc1)NCC1CCCO1 (centres undefined)	0	1	2	-7	1	0
CCOC(=O)CC1C(=O)NCCN1C(=O)c1cc2c(=O)n3cccc(C)c3nc2s1 (centres undefined)	4	2	-1	9	-11	2
C=C(C)C1CC=C(C)/C(=N/NC(=O)CCC(=O)Nc2ccccc2Cl)C1 (centres undefined)	nt	nt	nt	2	nt	nt
N#CC1=C(SCC(=O)c2ccc(Br)cc2)NC2=C(C(=O)CCC2)C1c1ccco1 (centres undefined)	5	-1	-15	10	-5	11*
CC(=O)Nc1cc(C(=O)N2CCc3ccccc3C2)ccc1Sc1ccc(Cl)cc1	3	1	0	-6	-7	9.6*
Cc1ccc(S(=O)(=O)N2CCN(C(=O)Cc3ccccc3)CC2)cc1	-7	1	1	-12	-1	-1
COc1ccc(NC(=O)/C(Cl)=C(/Cl)S(=O)Cc2ccccc2Cl)cn1 (centres undefined)	15*	-4	-15	-76	-22	7

Screening results deposited in PubChem BioAssay by several laboratories.
